Legend:
thermolysin = thermolysin (Bacillus thermoproteolyticus, UniProt P00800); assay: Thermolysin inhibition assay; format: biochemical, bacterial
USP5 = molecular target: T1, USP5 (Homo sapiens, UniProt P45974); assay: In vitro DUB activity assay, USP5; format: biochemical; conditions: 50 μM THL
T1 sequence (P45974 1-858): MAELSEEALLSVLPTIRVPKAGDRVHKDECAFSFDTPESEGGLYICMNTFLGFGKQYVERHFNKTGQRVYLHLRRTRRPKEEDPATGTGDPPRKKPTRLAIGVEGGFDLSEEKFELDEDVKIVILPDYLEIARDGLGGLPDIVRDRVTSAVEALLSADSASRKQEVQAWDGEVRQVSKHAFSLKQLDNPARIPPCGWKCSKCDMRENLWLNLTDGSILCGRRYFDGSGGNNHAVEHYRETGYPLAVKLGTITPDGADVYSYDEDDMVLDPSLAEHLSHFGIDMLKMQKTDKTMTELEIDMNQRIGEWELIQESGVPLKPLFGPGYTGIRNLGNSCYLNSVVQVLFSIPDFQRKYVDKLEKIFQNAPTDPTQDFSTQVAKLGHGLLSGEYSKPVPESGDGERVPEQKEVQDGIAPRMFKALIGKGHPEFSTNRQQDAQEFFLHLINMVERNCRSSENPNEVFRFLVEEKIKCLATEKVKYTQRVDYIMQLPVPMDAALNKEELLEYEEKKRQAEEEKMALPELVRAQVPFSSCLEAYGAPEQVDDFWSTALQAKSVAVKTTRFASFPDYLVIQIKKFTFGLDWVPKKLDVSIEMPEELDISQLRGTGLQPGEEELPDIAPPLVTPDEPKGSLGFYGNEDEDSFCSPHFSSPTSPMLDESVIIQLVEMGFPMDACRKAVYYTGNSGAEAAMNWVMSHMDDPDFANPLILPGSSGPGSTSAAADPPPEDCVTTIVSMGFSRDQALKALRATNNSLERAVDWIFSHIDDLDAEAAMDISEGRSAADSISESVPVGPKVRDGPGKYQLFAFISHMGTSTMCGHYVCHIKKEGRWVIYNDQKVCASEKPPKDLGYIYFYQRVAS
Method in brief: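 Human USP25 or USP5 expressed in E. coli and purified. Enzyme (4 nM) preincubated 30 min at 30°C in Hepes pH 7.3 buffer (KOAc, Mg(OAc)2, EGTA, 1 mM DTT, Tween 20, ovalbumin, protease inhibitors) with DMSO, 50 μM test compound or 50 μM PR619. Reaction started with 1 μM K48-linked tetra-ubiquitin, stopped after 10 or 30 min with SDS sample buffer plus DTT, and analysed by anti-Ub Western blot.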

RNA polymerase II = RNA polymerase II (Saccharomyces cerevisiae, UniProt P04050+P08518); assay: In vitro run-off transcription using tailed templates, Pol II; format: biochemical, S.cerevisiae; conditions: affinity purified polymerase
N.crassa [1] = assay: Accumulation of ubiquitylated proteins; format: cell-based, Neurospora crassa
N.crassa [2] = assay: Protein degradation; format: cell-based, Neurospora crassa
Method in brief: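 N. crassa grown in liquid medium (2% glucose, 2% arginine, 1× Vogel's) and treated with 10 μg/ml cycloheximide, 50 μM test compound (DMSO), or both. Whole-cell lysates taken at time points; 400 μg protein per lane blotted with VVD, FRQ and β-tubulin antibodies, with ECL detection on film. Three independent cultures.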

HeLa cells = assay: Turnover of c-MYC in HeLa cells; format: cell-based; conditions: 10 μM THL
N.crassa [3] = assay: Transcript levels by qRT-PCR in N.crassa; format: cell-based, Neurospora crassa; conditions: 50 μM
Method in brief: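 N. crassa liquid cultures incubated 4 h with indicated test compound concentrations (frq), or with 50 μM over a time course (vvd). RNA quantified by TaqMan qRT-PCR and normalised to 28S rRNA. Three independent experiments, each measured in triplicate.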

N.crassa [4] = assay: RNA sequencing; format: cell-based, Neurospora crassa
Method in brief: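 N. crassa treated with 50 μM test compound for 0, 40 and 120 min, then RNA sequenced. Read counts normalised to reads mapping to supercontig 8 (ribosomal loci). Genes in the lower quartile of mean reads discarded as not expressed.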

angiogenesis in mice = conditions: cited from earlier work
zebrafish embryos = conditions: cited from earlier work

thermolysin, sequence (P00800 233-548): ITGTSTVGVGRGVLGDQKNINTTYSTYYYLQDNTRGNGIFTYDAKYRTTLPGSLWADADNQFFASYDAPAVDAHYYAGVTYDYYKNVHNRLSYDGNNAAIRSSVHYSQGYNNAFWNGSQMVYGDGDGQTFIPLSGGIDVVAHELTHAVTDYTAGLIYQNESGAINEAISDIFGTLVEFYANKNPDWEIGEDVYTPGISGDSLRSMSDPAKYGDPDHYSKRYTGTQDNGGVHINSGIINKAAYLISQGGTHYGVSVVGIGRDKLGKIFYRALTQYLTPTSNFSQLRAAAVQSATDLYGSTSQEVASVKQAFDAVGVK

SMILES: CC(=O)Nc1c2sscc-2n(C)c1=O [THL, thiolutin]
- IC50 (thermolysin): ~2.5 µM
- de-ubiquitylation of substrates by UPS5 (USP5): did not inhibit
- inhibition of yeast RNA polymerase II, run-off transcription (RNA polymerase II): None of the three yeast polymerases were inhibited
- accumulation of ubiquitylated proteins in N.crassa (N.crassa [1]): ubiquitylated proteins accumulated
- degradation of FRQ (N.crassa [2]): blocked but resumed after a wash-out
- degradation of VVD (N.crassa [2]; 50 μM THL alone or with CHX): completely blocked degradation
- degradation of c-MYC (HeLa cells): blocked degradation of c-MYC
- levels of the N.crassa transcripts vvd and frq (N.crassa [3]): dropped rapidly
- global gene expression (RNAseq) (N.crassa [4]; 50 μM THL for 40 or 120 min): vast majority of genes were efficiently downregulated
- number of up-regulated genes (RNAseq) (N.crassa [4]; 50 μM THL, 0, 40, 120 min): 267 genes
- angiogenesis in mice (angiogenesis in mice): inhibition of angiogenesis
- lethality of zebrafish embryos (zebrafish embryos): high lethality
